Assay [1] concerns the target Prothrombin (Bos taurus, UniProt P00735). The assay can be described thus: Inhibitory activity against bovine thrombin.
A short description of assay [2]: The compound was evaluated for the dose to double the control plasma APTT value in the human plasma. It counts as functional. In a few lines:
(§1)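 Human blood was anticoagulated with one-tenth volume 3.8% trisodium citrate and centrifuged at 1300g for 20 min to give platelet-poor plasma. Plasma was spiked with compound at 0 to about 150 μM. It was activated 5 min at 37 °C with bovine cephalin (ellagic acid) reagent, and clotting was started with 20 mM CaCl2. Clot time was read on a coagulometer. Concentration doubling APTT was read from a concentration–APTT plot.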

Assay [3] concerns the target T1, Prothrombin (Homo sapiens, UniProt P00734). In words: The compound was evaluated for the inhibitory activity against human thrombin. In a few lines:
(§2)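 Human thrombin (0.0625 U/mL final) in 0.05 M TRIS-HCl pH 8.4 with S-2238, started by enzyme. Absorbance slope at 405 nm was read over 30 s. A range-finding run at about 0.01–100 μM was followed by substrate at 3.125–100 μM with at least two inhibitor levels plus vehicle. DMSO was below 0.5%. Ki = [i]/(Kp/Km − 1) from double-reciprocal plots.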

Assay [4] is described as follows: The compound was evaluated for the dose to double the control plasma APTT value in the human plasma. It counts as functional. In a few lines:
as §1

Assay [5] deals with T1, Prothrombin. The assay can be described thus: Inhibitory activity against human thrombin.
Assay [6] addresses T1, Prothrombin. In words: The compound was evaluated for the inhibitory activity against human thrombin. An outline of the steps: as §2

In turn, `CC1CNc2c(cccc2S(=O)(=O)NC(CCCN=C(N)N)C(=O)N2CCCC(O)C2)C1` (centres undefined) returned a Ki at Prothrombin [1] of 360 nM. Take `CC(=O)NCCC1CCN(C(=O)C(CCCN=C(N)N)NS(=O)(=O)c2cccc3c2NCC(C)C3)CC1` (centres undefined): the IC200 in assay [2] is 1.8 µM. Besides, the Ki at Prothrombin [1] was 45 nM; on Prothrombin [3], 66 nM. Turning to `CC1CNc2c(cccc2S(=O)(=O)NC(CCCN=C(N)N)C(=O)N2CCC(CCOC(=O)CCC(=O)O)CC2)C1` (centres undefined), the Ki on Prothrombin [1] is 34 nM. The same measure, in the same setting: the value for `CC1CNc2c(cccc2S(=O)(=O)NC(CCCN=C(N)N)C(=O)N2CCCC2)C1` (centres undefined) was 795 nM; that for `CC1CNc2c(cccc2S(=O)(=O)NC(CCCN=C(N)N)C(=O)N2CCC(O)CC2)C1` (centres undefined) was 5180 nM; that for `CC1CNc2c(cccc2S(=O)(=O)NC(CCCN=C(N)N)C(=O)N2CCCCC2CO)C1` (centres undefined) was 64 nM.

In the case of `CC1CNc2c(cccc2S(=O)(=O)NC(CCCNC(=N)N)C(=O)N2CCC(CO)CC2)C1` (centres undefined), on Prothrombin [1], affinity was put at a Ki of 64 nM. Same read-out and setting: the value for `C[C@H]1CNc2c(cccc2S(=O)(=O)NC(CCCNC(=N)N)C(=O)N2CCC(CCO)CC2)C1` (some centres undefined) was 46 nM; that for `CC1CNc2c(cccc2S(=O)(=O)NC(CCCN=C(N)N)C(=O)N2CCC(CCNC(=O)CCC(=O)O)CC2)C1` (centres undefined) was 650 nM; that for `CC1CNc2c(cccc2S(=O)(=O)NC(CCCN=C(N)N)C(=O)N2CCC[C@@H](CO)C2)C1` (some centres undefined) was 1500 nM. Still for that read-out and setting: the value for `CC(C)(c1ccccc1)c1cccc(S(=O)(=O)NC(CCCN=C(N)N)C(=O)N2CCC[C@H]2CO)c1` (some centres undefined) was 2900 nM; that for `N=C(N)NCCCC(NS(=O)(=O)c1cccc2c1NCCC2)C(=O)N1CCC(CCO)CC1` (centres undefined) was 490 nM. On to `CC(=O)NCCC1CCN(C(=O)C(CCCN=C(N)N)NS(=O)(=O)c2cccc3c2NCC(C)(C)C3)CC1` (centres undefined), for which the IC200 in assay [4] was 2.15 µM. Besides, affinity on Prothrombin [5] was put at a Ki of 43 nM. Compound `CC(C)(c1ccccc1)c1cccc(S(=O)(=O)NC(CCCNC(=N)N)C(=O)N2CCCC[C@H]2CO)c1` (some centres undefined) showed a Ki at Prothrombin [1] of 3000 nM. Same read-out and setting: the value for `CC1CNc2c(cccc2S(=O)(=O)NC(CCCN=C(N)N)C(=O)N2CCC(CC(=O)O)CC2)C1` (centres undefined) was 2600 nM. The compound `CC1(C)CNc2c(cc(Cl)cc2S(=O)(=O)NC(CCCN=C(N)N)C(=O)N2CCC(CCF)CC2)C1` (centres undefined) had an IC200 in assay [4] of 3.25 µM. Moreover, on Prothrombin [5], the inhibition constant (Ki) stood at 6.6 nM. `CC1CNc2c(cccc2S(=O)(=O)NC(CCCN=C(N)N)C(=O)N2CCC(CCNC(=O)CCP(=O)(O)O)CC2)C1` (centres undefined) displayed a Ki on Prothrombin [1] of 35200 nM. In turn, `CCC1CCN(C(=O)C(CCCN=C(N)N)NS(=O)(=O)c2cccc3c2NCC(C)C3)CC1` (centres undefined) displayed an inhibitory constant (Ki) on Prothrombin [1] of 27 nM. The IC200 in assay [4] is 6.27 µM. `CC1CNc2c(cccc2S(=O)(=O)NC(CCCNC(=N)N)C(=O)N2CCC(CCOC(=O)CCCC(=O)O)CC2)C1` (centres undefined) returned a Ki on Prothrombin [1] of 170 nM.

In the case of `CC1CNc2c(cccc2S(=O)(=O)NC(CCCN=C(N)N)C(=O)N2CCC(CCCl)CC2)C1` (centres undefined), the Ki came to 19 nM at Prothrombin [1] and 11 nM at Prothrombin [3]. Besides, the IC200 in assay [4] is 2.7 µM. Compound `CC1(C)CNc2c(cccc2S(=O)(=O)NC(CCCN=C(N)N)C(=O)N2CCC(CC(F)F)CC2)C1` (centres undefined) came in with an IC200 in assay [2] of 1.5 µM. The inhibition constant (Ki) on Prothrombin [5] was found to be 6 nM.

As to `CC1CNc2c(cccc2S(=O)(=O)NC(CCCN=C(N)N)C(=O)N2CCC(CCCCCCC(=O)O)CC2)C1` (centres undefined), the affinity on Prothrombin [1], expressed as Ki, was 1980 nM. The same measure, in the same setting: the value for `CC1CNc2c(cccc2S(=O)(=O)NC(CCCN=C(N)N)C(=O)N2CCCC[C@H]2CO)C1` (some centres undefined) was 23 nM; that for `CC1CNc2c(cccc2S(=O)(=O)NC(CCCN=C(N)N)C(=O)N2CCC[C@H]2CO)C1` (some centres undefined) was 80 nM. Turning to `CC1CNc2c(cccc2S(=O)(=O)NC(CCCNC(=N)N)C(=O)N2CCC(CCCO)CC2)C1` (centres undefined), at Prothrombin [1], the Ki is 185 nM. Compound `CC1CNc2c(cccc2S(=O)(=O)NC(CCCNC(=N)N)C(=O)N2CCC[C@@H](CCO)C2)C1` (some centres undefined) had a Ki at Prothrombin [1] of 1350 nM. For `CC1(C)CNc2c(cc(Cl)cc2S(=O)(=O)NC(CCCN=C(N)N)C(=O)N2CCC(CC(F)F)CC2)C1` (centres undefined), the IC200 in assay [2] amounted to 6 µM. Moreover, at Prothrombin [5], the Ki was found to be 12.1 nM. `CC1CNc2c(cccc2S(=O)(=O)NC(CCCNC(=N)N)C(=O)N2Cc3ccccc3CC2CO)C1` (centres undefined): the affinity on Prothrombin [1], expressed as Ki, was 890 nM. Regarding `CC1CNc2c(cccc2S(=O)(=O)NC(CCCN=C(N)N)C(=O)N2CCC(CCC(=O)NCCC(=O)O)CC2)C1` (centres undefined), the inhibitory constant (Ki) on Prothrombin [6] was determined as 280 nM; on Prothrombin [1] it was 310 nM. As to `CC1(C)CNc2c(cc(Cl)cc2S(=O)(=O)NC(CCCN=C(N)N)C(=O)N2CCC(CCOC(=O)C(C)(C)C)CC2)C1` (centres undefined), affinity at Prothrombin [1] was put at a Ki of 56 nM. Further, in assay [4], the IC200 was 8.5 µM.

On Prothrombin [1], `CC(C)(c1ccccc1)c1cccc(S(=O)(=O)NC(CCCNC(=N)N)C(=O)N2CCc3ccccc3C2)c1` (centres undefined) displayed a Ki of 49 nM. Still for that read-out and setting: the value for `CC1CNc2c(cccc2S(=O)(=O)NC(CCCNC(=N)N)C(=O)N2CCc3ccccc3C2)C1` (centres undefined) was 23 nM; that for `CC1CNc2c(cccc2S(=O)(=O)NC(CCCN=C(N)N)C(=O)N2CCC(CCC(=O)O)CC2)C1` (centres undefined) was 18400 nM. In assay [2], `CC1(C)CNc2c(cccc2S(=O)(=O)NC(CCCN=C(N)N)C(=O)N2CCC(CCF)CC2)C1` (centres undefined) registered an IC200 of 2.1 µM. The affinity at Prothrombin [5], expressed as Ki, was 5.7 nM.

The compound `CC1CNc2c(cccc2S(=O)(=O)NC(CCCN=C(N)N)C(=O)N2CCC(CCO)CC2)C1` (centres undefined) returned a Ki at Prothrombin [1] of 52 nM. Consider `CC1CNc2c(cccc2S(=O)(=O)NC(CCCN=C(N)N)C(=O)N2CCC(CCOCCCC(=O)O)CC2)C1` (centres undefined), for which affinity on Prothrombin [1] was put at a Ki of 980 nM.

As for `CC1CNc2c(cccc2S(=O)(=O)NC(CCCN=C(N)N)C(=O)N2CCC(CCOC(=O)CC(=O)O)CC2)C1` (centres undefined), affinity at Prothrombin [1] was put at a Ki of 360 nM.

These data come from ChEMBL document CHEMBL1132465, “Design and synthesis of thrombin inhibitors: analogues of MD-805 with reduced stereogenicity and improved potency” (J Med Chem, 1999).
